# Source: publication PMC9126795 (eBioMedicine, 2022)
# Like-named read-outs stand apart in the source and are kept apart here.
# How the values were obtained:
# [1] = test system: patients with HCV and HBV liver cirrhosis; assay: Liver stiffness measure; type: in vivo, human; conditions: 12 weeks
# Method in brief: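 Liver stiffness was measured by FibroScan at baseline and 12 weeks post-treatment in cirrhosis patients. Dosing was 280 mg/m² test compound by 4 h IV infusion twice weekly for 12 weeks. Thirteen patients were analysed, and the change relative to baseline was computed, including the ≥10% decrease subset among Child–Pugh B patients.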
# [2] = test system: patients with HCV and HBV liver cirrhosis; assay: Serum fibrosis markers; type: in vivo, human; conditions: before vs 12 weeks after PRI-724 administration
# Method in brief: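 As an exploratory endpoint, serum hyaluronic acid and type IV collagen type S were measured before and 12 weeks after a course of 280 mg/m² test compound (4 h IV infusion, twice weekly, 12 weeks). Subjects were patients with HCV/HBV cirrhosis, and mean levels were compared.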
# [3] = test system: patients with HCV and HBV liver cirrhosis; assay: FIB-4 index, post-hoc analysis; type: in vivo, human; conditions: before and after administration
# Method in brief: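 This post-hoc analysis covered HCV/HBV cirrhosis patients given 280 mg/m² of the test compound by 4 h IV infusion twice weekly for 12 weeks. FIB-4 index was calculated before and after administration.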
# [4] = type: in vivo, human
# Method in brief: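 Cirrhosis patients (3 per dose level) received a single 4 h IV infusion on Day −7 before the first cycle. Cmax, Tmax, t1/2 and AUC were derived by non-compartmental analysis, with the last concentration extrapolated assuming constant elimination.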
substance,measurement,setting,value
PRI-724,Patients with CP class B whose LSM decreased by ≥10% relative to baseline,[1],four of six patients
same,"Serum M2BPGi, mean level",[2],lower relative to baseline levels but not statistically significant
same,"Serum hyaluronic acid, mean level",[2],no difference in mean levels
same,"Serum procollagen III peptide, mean level",[2],lower relative to baseline levels but not statistically significant
same,"Serum type IV collagen type S, mean level",[2],no difference in mean levels
same,FIB-4 index,[3],statistically significant decrease
same,PRI-724 AUC 0-24h,"[4]; 140 mg/m^2/4h, Max",4660 ng·h/mL
same,PRI-724 Cmax,"[4]; 140 mg/m^2/4h, Max",1520 ng/mL
same,PRI-724 Tmax,"[4]; 140 mg/m^2/4h, Max",4 h
same,PRI-724 AUC 0-24h,"[4]; 140 mg/m^2/4h, Mean",3740 ng·h/mL
same,PRI-724 Cmax,"[4]; 140 mg/m^2/4h, Mean",1150 ng/mL
same,PRI-724 AUC 0-24h,"[4]; 140 mg/m^2/4h, Median",3770 ng·h/mL
same,PRI-724 Cmax,"[4]; 140 mg/m^2/4h, Median",1030 ng/mL
same,PRI-724 AUC 0-24h,"[4]; 140 mg/m^2/4h, Min",2790 ng·h/mL
same,PRI-724 Cmax,"[4]; 140 mg/m^2/4h, Min",888 ng/mL
same,PRI-724 Tmax,"[4]; 140 mg/m^2/4h, Min",1 h
same,PRI-724 AUC 0-24h,"[4]; 280 mg/m^2/4h, Max",7500 ng·h/mL
same,PRI-724 Cmax,"[4]; 280 mg/m^2/4h, Max",2590 ng/mL
same,PRI-724 Tmax,"[4]; 280 mg/m^2/4h, Max",4 h
same,PRI-724 AUC 0-24h,"[4]; 280 mg/m^2/4h, Mean",5700 ng·h/mL
same,PRI-724 Cmax,"[4]; 280 mg/m^2/4h, Mean",1710 ng/mL
same,PRI-724 AUC 0-24h,"[4]; 280 mg/m^2/4h, Median",5960 ng·h/mL
same,PRI-724 Cmax,"[4]; 280 mg/m^2/4h, Median",1780 ng/mL
same,PRI-724 AUC 0-24h,"[4]; 280 mg/m^2/4h, Min",2650 ng·h/mL
same,PRI-724 Cmax,"[4]; 280 mg/m^2/4h, Min",757 ng/mL
same,PRI-724 Tmax,"[4]; 280 mg/m^2/4h, Min",1 h
same,PRI-724 AUC 0-24h,"[4]; 380 mg/m^2/4h, Max",16000 ng·h/mL
same,PRI-724 Cmax,"[4]; 380 mg/m^2/4h, Max",4730 ng/mL
same,PRI-724 Tmax,"[4]; 380 mg/m^2/4h, Max",4 h
same,PRI-724 AUC 0-24h,"[4]; 380 mg/m^2/4h, Mean",11800 ng·h/mL
same,PRI-724 Cmax,"[4]; 380 mg/m^2/4h, Mean",3530 ng/mL
same,PRI-724 AUC 0-24h,"[4]; 380 mg/m^2/4h, Median",11900 ng·h/mL
same,PRI-724 Cmax,"[4]; 380 mg/m^2/4h, Median",3540 ng/mL
same,PRI-724 AUC 0-24h,"[4]; 380 mg/m^2/4h, Min",7940 ng·h/mL
same,PRI-724 Cmax,"[4]; 380 mg/m^2/4h, Min",2590 ng/mL
same,PRI-724 Tmax,"[4]; 380 mg/m^2/4h, Min",1 h
